Published values of several laboratories.
Medium: plasma

| SMILES | host | route | dose | notes | measurement | result |
| --- | --- | --- | --- | --- | --- | --- |
| COc1cc(C(=O)NC2CCN(C)CC2)c(F)cc1Nc1ncc(C(F)(F)F)c(Oc2cccc3c2C(=O)N(C)C3)n1 | human | oral | 200 mg | multiple doses, once daily, steady state, patients | AUC | 35.4 µM·h |
| COc1ccc([C@@H]2CN(C(=O)[C@@H](O)CO)C[C@@]2(C)[C@@H](C)O)cc1OC1CN(c2ccc(C)cn2)C1 | human | oral | 40 mg | single dose, healthy volunteers | AUC(0-t) | 7650 ng·h/mL |
| CC(C)(O)c1ccccc1-c1ccc2[nH]c(/C=C/c3ccc(C(F)(F)F)cc3)nc2c1 | male human | oral | 2 mg | single dose, fasted | AUC(0-t) | 94.7 ng·h/mL |
| Cn1c(=O)oc2ccc(-c3ccc(C[C@@H](C#N)NC(=O)[C@@H]4CNCCCO4)cc3)cc21 | male human | oral | 15 mg | single dose, healthy volunteers | AUC | 4.17 µM·h |
| CCc1nc2c(C)cc(N3CCN(CC(=O)N4CC(O)C4)CC3)cn2c1N(C)c1nc(-c2ccc(F)cc2)c(C#N)s1 | human | oral | 20 mg | single dose, fed, healthy volunteers | AUC(0-inf) | 500 ng·h/mL |
| COCCOc1cnc2ccn([C@H](C)c3nnc4c(F)cc(-c5cnn(C)c5)cn34)c(=O)c2c1 | human | oral | 400 mg | multiple doses, once daily, patients | AUC(0-t) | 49600 ng·h/mL |
| CC(C)n1cc(C#N)c2cc(-n3cc(C(=O)O)cn3)ccc21 | human | oral | 100 mg | single dose, fasted, healthy volunteers | AUC(0-inf) | 19600 ng·h/mL |
| Cn1cc(-c2ccc(S(=O)(=O)[C@@H]3C[C@@H](C(=O)NC4(C#N)CC4)N(C(=O)C4(C(F)(F)F)CC4)C3)c(C(F)(F)F)c2)cn1 | human | oral | 10 mg | single dose, fasted, healthy volunteers | AUC(0-inf) | 995 ng·h/mL |
| Cc1ccc(C(=O)N(CCCN)[C@@H](c2oc3cc(Cl)ccc3c(=O)c2Cc2ccccc2)C(C)C)cc1 | human | intravenous | 4 mg/m² | single dose, patients, infusion | AUC | 5160 ng·h/mL |
